Results published in ChEMBL document CHEMBL4393719, “Tetrahydro-3-benzazepines with fluorinated side chains as NMDA and σ1 receptor antagonists: Synthesis, receptor affinity, selectivity and antiallodynic activity” (Eur J Med Chem, 2019).
Calls of active or inactive are those of the source.

Assays:
[1] = tested on: HepG2; test: Cytotoxicity against human HepG2 assessed as reduction in cell viability at 1 to 100 uM after 20 hrs by MTT assay; assay type: cell-based; details: hepg2, 20 h
Summary of the method: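 HepG2 cells, 3 x 10^4/well, grown 24 h in MEM/10% FBS, then exposed 20 h in serum-free medium to compound at 1, 10, 100 µM (from DMSO solutions). MTT 0.5 mg/mL for 4 h, formazan dissolved in DMSO, OD 550 nm. IC50 taken as lowest concentration giving ≥50% cytotoxicity versus untreated cells; duplicates in two assays (n = 4).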

[2] = molecular target: T1, Sigma intracellular receptor 2 (Rattus norvegicus, UniProt Q5U3Y7); test: Displacement of [3H]-di-o-tolylguanidine from sigma2 receptor in rat liver membranes incubated for 120 mins by scintillation counting method; assay type: cell membranes
T1 sequence (Q5U3Y7 whole entry): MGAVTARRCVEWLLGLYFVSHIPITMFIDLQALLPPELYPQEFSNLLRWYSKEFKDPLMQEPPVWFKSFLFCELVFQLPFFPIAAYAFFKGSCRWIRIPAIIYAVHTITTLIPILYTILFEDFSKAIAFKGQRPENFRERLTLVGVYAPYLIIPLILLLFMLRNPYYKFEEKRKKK

[3] = molecular target: T2, Mu-type opioid receptor (Homo sapiens, UniProt P35372); test: Displacement of [3H]DAMGO from human MOR expressed in CHO-K1 cells membranes after 60 mins by micro beta scintillation counting method; assay type: cell membranes
Summary of the method: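 Human MOR in CHO-K1 membranes (20 µg) with 1 nM [3H]DAMGO in 50 mM Tris-HCl, 5 mM MgCl2, pH 7.4, 27 °C for 60 min. Test compound at five concentrations; 10 µM naloxone defines nonspecific binding. Filtered, washed thrice with ice-cold 10 mM Tris-HCl, counted by liquid scintillation.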

[4] = Displacement of [3H] ifenprodil from GluN2B/GluN1a (unknown origin) expressed in mouse L(tk-) cell membranes incubated for 120 mins by scintillation counting method; set-up: species or system Homo sapiens
Summary of the method: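 Membranes from mouse L(tk-) cells co-transfected with dexamethasone-inducible GluN1a/GluN2B (1:5), induced 24 h with 4 μM dexamethasone plus 4 μM ketamine.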

[5] = tested on: Mus musculus; test: Antiallodynic activity in CD-1 mouse model of capsaicin-induced mechanical allodynia assessed as increase in paw withdrawal threshold at 16 mg/kg, sc administered 30 mins before capsaicin addition and measured after 15 mins in presence of sigma1 receptor agonist PRE-084 by von-Frey test; assay type: functional, organism-based
Summary of the method: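 Female CD-1 mice pretreated sc with σ1 agonist PRE-084 (32 mg/kg) 5 min before sc test compound; 30 min later capsaicin 1 µg intraplantar. After 15 min, 0.5 g electronic von Frey stimulus on secondary hyperalgesia area; withdrawal latency averaged over three trials, 50 s cutoff. Effect as % antiallodynia versus HPMC-treated; 6-8 animals, one-way ANOVA plus Bonferroni.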

[6] = molecular target: 5-hydroxytryptamine receptor 1A (Homo sapiens) (UniProt P08908); test: Displacement of [3H]8-OH-DPAT from human 5HT1A receptor at 1 uM incubated for 2 hrs scintillation counting method relative to control
Summary of the method: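 Human 5-HT1A-enriched membranes (10 μg), 2 nM [3H]-8-OH-DPAT, 50 mM Tris-HCl/5 mM MgCl2 pH 7.4, 0.1% DMSO final, 2 h at 37 °C; 10 μM 5-HT for nonspecific binding. Compound at 1 μM; radioligand displacement read after GF/C filtration.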

[7] = tested on: Mus musculus; test: Antiallodynic activity in CD-1 mouse model of capsaicin-induced mechanical allodynia assessed as increase in paw withdrawal threshold at 8 mg/kg, sc administered 30 mins before capsaicin addition and measured after 15 mins by von-Frey test; assay type: functional, organism-based
Summary of the method: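 Female CD-1 mice given compound or HPMC vehicle sc 30 min before intraplantar capsaicin (1 µg in 20 µL, 1% DMSO). 15 min later, electronic von Frey punctate stimulus (0.5 g) at least 5 mm from injection site; paw withdrawal latency, three trials 30 s apart, 50 s cutoff. % antiallodynic effect = [(LTD−LTS)/(CT−LTS)]×100; 6-8 mice per group, ANOVA with Bonferroni.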

[8] = molecular target: Histamine H1 receptor (Homo sapiens) (UniProt P35367); test: Displacement of [3H]pyrilamine from human recombinant histamine H1 receptor at 1 uM after 90 mins by scintillation counting method relative to control
Summary of the method: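 Human H1 receptor-enriched membranes (25 μg) with 2.4 nM [3H]pyrilamine in Na+/K+ phosphate buffer pH 7.4, 0.1% DMSO, 90 min, 25 °C; 10 μM triprolidine for nonspecific binding. Single 1 μM test concentration; filtration-based readout of displacement.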

[9] = molecular target: CYP2D6 (Homo sapiens, UniProt P10635); test: Inhibition of recombinant human CYP2D6 at 1 uM by fluorescence probe substrate-based flurometric analysis; assay type: ADME
[10] = molecular target: Delta-type opioid receptor (Homo sapiens, UniProt P41143); test: Inhibition of DOR (unknown origin)
[11] = species on record: Sus scrofa; details: at 1 µM
[12] = molecular target: 5-hydroxytryptamine receptor 2B (Homo sapiens) (UniProt P41595); test: Displacement of [3H]-LSD from recombinant human 5HT2B receptor at 1 uM after 30 mins by scintillation counting method relative to control
Summary of the method: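 Human 5-HT2B-enriched membranes (5 µg), 1 nM [3H]LSD in 50 mM Tris-HCl, 4 mM CaCl2, 1% ascorbic acid, pH 7.4, 0.1% DMSO; 30 min, 37 °C; 50 µM 5-HT for nonspecific binding. Single 1 µM compound concentration; displacement after filtration.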

[13] = molecular target: T2, Mu-type opioid receptor; test: Agonist activity at MOR (unknown origin) by cAMP assay; assay type: functional
[14] = molecular target: Voltage-gated inwardly rectifying potassium channel KCNH2 (Homo sapiens, UniProt Q12809); test: Inhibition of human ERG expressed in CHO cells at -80 mV holding potential by automated patch clamp electrophysiology assay; assay type: cell-based
[15] = tested on: HepG2; test: Cytotoxicity against human HepG2 assessed as reduction in cell viability at 1 to 100 uM after 20 hrs by neutral red uptake assay; assay type: cell-based; details: hepg2, 20 h
Summary of the method: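 HepG2 seeded 3 x 10^4/well, 24 h, then 20 h serum-free exposure at 1, 10 or 100 µM. Neutral red 50 µg/mL for 3 h, washed, dye extracted with 50% ethanol/1% acetic acid, OD 550 nm. IC50 assigned as lowest concentration reaching ≥50% cytotoxicity against untreated cells; n = 4 (duplicate, two assays).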

[16] = Stability of compound in phosphate buffer at pH 7.4 after 24 hrs by HPLC analysis; assay type: physicochemical; details: pH 7.4, 24 h
Summary of the method: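 Compound (25 μL of 10 mM DMSO stock) added to 1 mL aqueous buffered solution, pH 2 or pH 7.4, stirred 24 h at room temperature, analyzed by HPLC-MS; deemed stable if peak area remained 95–105%.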

[17] = Drug metabolism in rat liver microsomes at 1 uM incubated for 1 hr in presence of NADPH by UPLC-MS analysis; assay type: ADME, Microsome; details: read-out: Drug metabolism
Summary of the method: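 Liver microsomes, compound 1 µM, 37 °C for 1 h in 50 mM Na/K phosphate pH 7.4, 3 mM MgCl2, NADPH-regenerating system, CYP 0.3 nmol/mL. Aliquots at 0, 10, 20, 40, 60 min quenched with cold acetonitrile, supernatants by UPLC-MS/MS; % parent remaining at end reported. Terfenadine as positive control.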

[18] = molecular target: Kappa-type opioid receptor (Homo sapiens, UniProt P41145); test: Inhibition of KOR (unknown origin)
Sequence of Kappa-type opioid receptor (P41145 whole entry): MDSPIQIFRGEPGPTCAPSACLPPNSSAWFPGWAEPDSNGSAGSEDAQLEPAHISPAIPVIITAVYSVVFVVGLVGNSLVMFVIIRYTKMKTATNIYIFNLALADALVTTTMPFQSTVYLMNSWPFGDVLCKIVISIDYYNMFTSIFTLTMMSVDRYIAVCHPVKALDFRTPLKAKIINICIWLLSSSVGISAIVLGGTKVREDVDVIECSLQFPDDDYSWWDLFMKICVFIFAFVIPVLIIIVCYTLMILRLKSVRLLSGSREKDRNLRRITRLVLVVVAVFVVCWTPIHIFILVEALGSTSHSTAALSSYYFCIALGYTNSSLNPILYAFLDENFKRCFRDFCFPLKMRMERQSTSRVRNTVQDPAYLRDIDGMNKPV

T2 sequence (P35372 whole entry): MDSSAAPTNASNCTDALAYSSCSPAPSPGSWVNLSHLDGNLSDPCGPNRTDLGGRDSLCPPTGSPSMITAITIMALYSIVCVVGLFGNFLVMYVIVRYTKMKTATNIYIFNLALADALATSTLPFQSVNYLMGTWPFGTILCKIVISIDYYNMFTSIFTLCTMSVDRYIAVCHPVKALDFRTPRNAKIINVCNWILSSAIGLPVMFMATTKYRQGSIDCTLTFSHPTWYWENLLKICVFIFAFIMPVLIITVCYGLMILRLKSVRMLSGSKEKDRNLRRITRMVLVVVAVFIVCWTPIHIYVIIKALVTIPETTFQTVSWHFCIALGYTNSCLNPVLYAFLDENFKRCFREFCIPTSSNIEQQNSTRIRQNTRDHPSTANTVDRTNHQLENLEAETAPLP
Sequence of 5-hydroxytryptamine receptor 2B (Homo sapiens) (P41595 whole entry): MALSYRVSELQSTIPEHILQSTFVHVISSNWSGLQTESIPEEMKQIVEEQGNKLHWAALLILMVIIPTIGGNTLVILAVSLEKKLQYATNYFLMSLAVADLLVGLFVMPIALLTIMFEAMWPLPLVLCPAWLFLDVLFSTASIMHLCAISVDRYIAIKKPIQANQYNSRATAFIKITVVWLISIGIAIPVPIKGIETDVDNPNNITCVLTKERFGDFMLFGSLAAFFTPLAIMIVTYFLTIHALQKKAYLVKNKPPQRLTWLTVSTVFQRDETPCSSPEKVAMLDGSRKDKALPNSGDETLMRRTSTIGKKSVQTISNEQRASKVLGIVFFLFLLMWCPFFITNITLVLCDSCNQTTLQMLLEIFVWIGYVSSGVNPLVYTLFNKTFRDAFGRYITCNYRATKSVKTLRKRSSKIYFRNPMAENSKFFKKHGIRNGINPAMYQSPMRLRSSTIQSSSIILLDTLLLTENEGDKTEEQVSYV
Sequence of Voltage-gated inwardly rectifying potassium channel KCNH2 (Q12809 whole entry): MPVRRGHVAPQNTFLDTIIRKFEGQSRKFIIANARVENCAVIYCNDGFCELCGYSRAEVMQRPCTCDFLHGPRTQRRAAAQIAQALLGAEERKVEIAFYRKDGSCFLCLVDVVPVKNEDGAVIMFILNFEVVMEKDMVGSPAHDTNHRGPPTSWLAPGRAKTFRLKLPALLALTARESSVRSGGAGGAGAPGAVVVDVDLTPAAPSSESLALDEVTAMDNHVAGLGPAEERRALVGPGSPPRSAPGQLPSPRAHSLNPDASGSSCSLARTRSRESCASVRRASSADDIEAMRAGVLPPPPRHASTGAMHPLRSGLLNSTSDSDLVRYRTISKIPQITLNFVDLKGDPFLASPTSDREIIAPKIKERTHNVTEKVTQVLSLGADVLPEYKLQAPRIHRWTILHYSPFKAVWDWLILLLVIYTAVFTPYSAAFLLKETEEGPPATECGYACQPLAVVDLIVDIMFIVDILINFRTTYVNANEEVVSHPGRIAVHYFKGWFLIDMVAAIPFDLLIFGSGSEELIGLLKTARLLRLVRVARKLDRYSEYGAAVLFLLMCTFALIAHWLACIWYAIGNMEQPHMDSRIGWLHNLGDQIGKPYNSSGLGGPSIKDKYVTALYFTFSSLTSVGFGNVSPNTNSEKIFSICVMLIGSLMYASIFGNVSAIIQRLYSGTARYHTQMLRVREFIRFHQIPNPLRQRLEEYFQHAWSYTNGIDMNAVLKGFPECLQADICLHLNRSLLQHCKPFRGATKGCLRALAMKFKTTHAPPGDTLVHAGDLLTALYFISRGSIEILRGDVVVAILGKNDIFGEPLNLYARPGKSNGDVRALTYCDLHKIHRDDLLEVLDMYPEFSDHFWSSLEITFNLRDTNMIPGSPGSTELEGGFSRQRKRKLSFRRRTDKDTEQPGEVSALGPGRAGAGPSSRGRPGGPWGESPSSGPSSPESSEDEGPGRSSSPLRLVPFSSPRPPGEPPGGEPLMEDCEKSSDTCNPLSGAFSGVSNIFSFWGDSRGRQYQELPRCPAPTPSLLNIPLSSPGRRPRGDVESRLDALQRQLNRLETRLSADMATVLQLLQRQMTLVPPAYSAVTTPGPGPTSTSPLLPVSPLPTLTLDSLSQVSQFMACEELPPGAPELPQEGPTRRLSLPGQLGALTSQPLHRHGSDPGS
Sequence of Histamine H1 receptor (Homo sapiens) (P35367 whole entry): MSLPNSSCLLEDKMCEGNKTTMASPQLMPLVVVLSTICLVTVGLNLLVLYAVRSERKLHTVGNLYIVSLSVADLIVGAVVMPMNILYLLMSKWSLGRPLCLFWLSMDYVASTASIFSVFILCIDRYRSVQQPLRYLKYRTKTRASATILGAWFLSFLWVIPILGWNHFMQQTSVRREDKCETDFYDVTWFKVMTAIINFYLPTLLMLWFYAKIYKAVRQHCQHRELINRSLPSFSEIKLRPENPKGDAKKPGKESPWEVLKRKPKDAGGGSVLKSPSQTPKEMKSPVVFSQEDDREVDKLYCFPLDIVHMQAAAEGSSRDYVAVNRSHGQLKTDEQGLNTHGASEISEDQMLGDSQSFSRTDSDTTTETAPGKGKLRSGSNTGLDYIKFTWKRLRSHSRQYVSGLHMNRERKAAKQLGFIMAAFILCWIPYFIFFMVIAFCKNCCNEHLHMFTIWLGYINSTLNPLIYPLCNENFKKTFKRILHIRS
Sequence of 5-hydroxytryptamine receptor 1A (Homo sapiens) (P08908 whole entry): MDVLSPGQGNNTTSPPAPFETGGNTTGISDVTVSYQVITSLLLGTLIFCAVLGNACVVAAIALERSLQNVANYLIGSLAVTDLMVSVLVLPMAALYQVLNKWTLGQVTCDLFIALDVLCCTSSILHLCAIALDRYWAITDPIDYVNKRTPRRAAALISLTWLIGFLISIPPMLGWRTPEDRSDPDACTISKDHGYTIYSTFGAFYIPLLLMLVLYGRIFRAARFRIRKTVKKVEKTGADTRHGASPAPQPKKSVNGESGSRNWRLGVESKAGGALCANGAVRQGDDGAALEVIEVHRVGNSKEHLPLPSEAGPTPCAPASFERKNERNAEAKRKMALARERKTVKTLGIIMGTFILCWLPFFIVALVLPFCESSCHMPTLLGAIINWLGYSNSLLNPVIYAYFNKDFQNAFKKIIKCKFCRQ
Sequence of Delta-type opioid receptor (P41143 whole entry): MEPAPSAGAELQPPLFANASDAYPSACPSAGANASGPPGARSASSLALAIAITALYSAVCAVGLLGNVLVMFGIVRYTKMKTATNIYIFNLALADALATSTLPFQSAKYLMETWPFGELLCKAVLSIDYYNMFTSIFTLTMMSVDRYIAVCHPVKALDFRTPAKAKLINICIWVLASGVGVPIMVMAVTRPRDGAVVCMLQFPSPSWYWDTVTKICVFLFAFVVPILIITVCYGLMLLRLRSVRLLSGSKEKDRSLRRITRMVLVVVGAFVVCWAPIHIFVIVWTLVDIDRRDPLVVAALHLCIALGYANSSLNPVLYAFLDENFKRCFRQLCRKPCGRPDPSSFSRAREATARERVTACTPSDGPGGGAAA
Sequence of CYP2D6 (P10635 whole entry): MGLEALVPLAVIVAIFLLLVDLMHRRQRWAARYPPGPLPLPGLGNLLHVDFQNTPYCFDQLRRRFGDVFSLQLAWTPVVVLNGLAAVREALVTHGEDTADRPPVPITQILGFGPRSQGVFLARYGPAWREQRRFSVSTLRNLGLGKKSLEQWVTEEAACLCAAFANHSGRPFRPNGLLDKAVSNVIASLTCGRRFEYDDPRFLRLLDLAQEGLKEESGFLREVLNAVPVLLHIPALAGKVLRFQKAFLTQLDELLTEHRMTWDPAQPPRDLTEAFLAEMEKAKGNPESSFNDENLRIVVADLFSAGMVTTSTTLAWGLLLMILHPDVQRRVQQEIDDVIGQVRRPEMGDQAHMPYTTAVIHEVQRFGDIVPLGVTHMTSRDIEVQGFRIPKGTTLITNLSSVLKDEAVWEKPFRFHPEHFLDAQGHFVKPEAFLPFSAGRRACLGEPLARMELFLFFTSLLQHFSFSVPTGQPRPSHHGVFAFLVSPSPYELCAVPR

Ki [2]: 115 nM
Ki [3]: > 1000 nM
inhibition [6]: 70%
inhibition [8]: < 50%
inhibition at 1 µM [9]: 55%
Ki [10]: > 1000 nM
inhibition [11]: 21%
inhibition [12]: < 50%
EC50 [13]: > 10000 nM
Stability [16]: Stable
metabolised at 1 h, 1 µM [17]: 100%
Ki [18]: > 1000 nM
SMILES: COc1ccc2c(c1)CCN(CCC(F)Cc1ccccc1)CC2 (stereo not drawn)
Activity [1]: Toxic
Ki [4]: 120 nM
Activity [5]: inactive
Activity [7]: Active
IC50 [14]: 553 nM
Activity [15]: Toxic
